In brackets after ≈: the same amount, converted by molar mass.
Key:
HepG2 cells [1] = experiment: Cell viability; assay type: cell-based; conditions: Homo sapiens, HepG2, read-out: IC50 (mean ± SD; n = 3)
Procedure, shortened: (§1)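 Cells were grown in medium with 10% FBS and penicillin/streptomycin 100 units/mL, humidified, at 37 °C and 5% CO2; HT-29 and HEKa were in RPMI-1640. About 2000 cells/well were seeded in 96-well plates. Cells were rinsed once with PBS and five times with distilled water.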

PC-3 cells = experiment: Cell viability; assay type: cell-based; conditions: Homo sapiens, PC-3, read-out: IC50 (mean ± SD; n = 3)
Procedure, shortened: as §1

HT-29 cells [2] = experiment: Cell viability; assay type: cell-based; conditions: Homo sapiens, HT-29, read-out: IC50 (mean ± SD; n = 3)
Procedure, shortened: as §1

HEKa cells = experiment: Cell viability; assay type: cell-based; conditions: Homo sapiens, read-out: IC50 (mean ± SD; n = 3)
Procedure, shortened: as §1

Escherichia coli = experiment: Antibacterial assay; assay type: cell-based; conditions: Gram-negative
Pseudomonas aeruginosa = experiment: Antibacterial assay; assay type: cell-based; conditions: Gram-negative
Proteus vulgaris = experiment: Antibacterial assay; assay type: cell-based; conditions: Gram-negative
Bacillus subtilis = experiment: Antibacterial assay; assay type: cell-based; conditions: Gram-positive
Staphylococcus aureus = experiment: Antibacterial assay; assay type: cell-based; conditions: Gram-positive
[3] = DPPH free radical scavenging assay; conditions: t = 16 min
Procedure, shortened: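 Radical scavenging was read by absorbance. Percent inhibition = (Abs0 − AbsT)/Abs0 × 100, where Abs0 is the control at t = 0 and AbsT is the sample with DPPH at t = 16 min.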

Candida albicans = experiment: Antifungal assay; assay type: cell-based; conditions: C. albicans
Procedure, shortened: (§2)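 Antifungal agar diffusion read as inhibition zone diameter in mm, with amphotericin B as positive control.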

C. tropicalis = experiment: Antifungal assay; assay type: cell-based, Candida tropicals
Procedure, shortened: as §2

Aspergillus flavus = experiment: Antifungal assay; assay type: cell-based; conditions: A. flavus
Procedure, shortened: as §2

Aspergillus niger = experiment: Antifungal assay; assay type: cell-based; conditions: A. niger
Procedure, shortened: as §2

HepG2 cells [4] = experiment: Cell cycle analysis; assay type: cell-based, human; conditions: HepG2, 48 h
HT-29 cells [5] = experiment: Cell cycle analysis; assay type: cell-based, human; conditions: HT-29, 48 h

| IC50 (HT-29 cells [2]) [µg/mL] | IC50 (DPPH free radical scavenging) [3] [µg/mL] | Structure (SMILES) | IC50 (HEKa cells) [µg/mL] | Inhibition zone (Escherichia coli) [mm] | Inhibition zone (Pseudomonas aeruginosa) [mm] | Inhibition zone (Proteus vulgaris) [mm] | Inhibition zone (Bacillus subtilis) [mm] | Inhibition zone (Staphylococcus aureus) [mm] | other results |
| --- | --- | --- | --- | --- | --- | --- | --- | --- | --- |
| 8.9 ± 0.97 (≈ 45.4 µM) | 55.9 (≈ 285 µM) | CC1(C)C[C@H](O)C[C@@]2(C)OC(=O)C=C12 [Compound 3, loliolide] | 3.1 ± 0.1 (≈ 15.8 µM) | 10 ± 1.40 | 09 ± 1.20 | 10 ± 1.50 | 15 ± 1.70 | 16 ± 1.90 | IC50 (HepG2 cells [1]): 4.6 ± 0.51 µg/mL (≈ 23.4 µM); IC50 (PC-3 cells): 11.9 ± 1.31 µg/mL (≈ 60.6 µM) |
| 1.7 ± 0.02 (≈ 3.13 µM) |  | COc1cccc2c1C(=O)c1c(O)c3c(c(O)c1C2=O)C[C@@](O)(C(=O)CO)C[C@@H]3O[C@H]1C[C@H](N)[C@H](O)[C@H](C)O1 [Doxorubicin] | 0.7 ± 0.04 (≈ 1.29 µM) |  |  |  |  |  | cell cycle arrest phase (HepG2 cells [4]): arrested in G2 phase; cell cycle arrest phase (HT-29 cells [5]): arrested in G2 phase |
|  | 14.2 (≈ 80.6 µM) | O=C1O[C@H]([C@@H](O)CO)C(O)=C1O [vitamin C] |  |  |  |  |  |  |  |

More lines, now with the values behind:

| Structure (SMILES) | IC50 (HT-29 cells [2]) [µg/mL] | IC50 (DPPH free radical scavenging) [3] [µg/mL] | IC50 (HEKa cells) [µg/mL] | Inhibition zone (Escherichia coli) [mm] | Inhibition zone (Pseudomonas aeruginosa) [mm] | Inhibition zone (Proteus vulgaris) [mm] | Inhibition zone (Bacillus subtilis) [mm] | Inhibition zone (Staphylococcus aureus) [mm] | other results |
| --- | --- | --- | --- | --- | --- | --- | --- | --- | --- |
| C[C@@H]1[C@H](O)[C@@H](C)/C=C/C=C/C=C/C=C/C=C/C=C/C=C/[C@H](O[C@@H]2O[C@H](C)[C@@H](O)[C@H](N)[C@@H]2O)C[C@@H]2O[C@](O)(C[C@@H](O)C[C@@H](O)[C@H](O)CC[C@@H](O)C[C@@H](O)CC(=O)O[C@H]1C)C[C@H](O)[C@H]2C(=O)O [amphotericin B] |  |  |  |  |  |  |  |  | diameter of inhibition zone (Candida albicans): 29 ± 0.90 mm; diameter of inhibition zone (C. tropicalis): 25 ± 0.87 mm; diameter of inhibition zone (Aspergillus flavus): 33 ± 1.11 mm; diameter of inhibition zone (Aspergillus niger): 41 ± 0.70 mm |
| CC1(C)S[C@@H]2[C@H](NC(=O)[C@H](N)c3ccc(O)cc3)C(=O)N2[C@H]1C(=O)O [Amoxicillin] |  |  |  | 33 ± 2.90 | 39 ± 2.40 | 30 ± 4.00 | 23 ± 6.40 | 20 ± 1.90 |  |

— paper PMC10203771 (Saudi Pharmaceutical Journal : SPJ, 2023)
